Article PMC7007868 (Molecular cancer therapeutics, 2019)
Like-named read-outs stand apart in the source and are kept apart here.

What was measured:
Modified Irwin assay = format: in vivo, mouse; details: days 0, 8, 15; for modified Irwin battery, autonomic and somatomotor function: B6 flank MPNST mice, oxotremorine 0.5 mg/kg s.c. once
How it was run: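 B6 flank MPNST mice on the 14-day efficacy dosing regimen or vehicle were scored blind on a modified Irwin autonomic/somatomotor battery on days 0, 8 and 15, including hang time (s) from an inverted wire. A separate cohort (n=5) received oxotremorine 0.5 mg/kg s.c. 30 min before testing as assay control. Scores were averaged and normalized to day-0 vehicle; grip times were compared by multiple t-tests.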

MPNST xenograft = details: single agent, twice-daily dosed; cited from earlier work
[1] = tested on: refractory pediatric sarcomas; details: prolonged infusion; cited from earlier work
[2] = Parallel artificial membrane permeation assay; format: in vitro ADME; details: PAMPA
[3] = doses over 0.6 mg/kg daily, by treatment days 6–7; cited from earlier work
MPNST cells sNF02.2 = assay: Alamar blue viability dose response; format: cell-based, human; details: read-out: IC50 growth inhibition
FGAR amidotransferase = details: cited from earlier work
[4] = tested on: human MPNST cells (sNF96.2); assay: Alamar blue viability dose response; format: cell-based; details: SNF96.2, 72 h, read-out: IC50 growth inhibition
How it was run: (§1)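 Human MPNST cells and immortalized Schwann cells were grown at 37°C in humidified 5% CO2 and exposed to test compound for 72 h. Viability was read by alamar blue fluorescence at 590 nm and expressed as percent viable relative to untreated controls. Data are given ± S.D.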

[5] = tested on: immortalized Schwann cells (ipn02.32λ); assay: Alamar blue viability dose response; format: cell-based, human; details: 72 hours drug treatment
How it was run: as §1

[6] = swine, cited from earlier work
[7] = tested on: de novo purine biosynthesis (FGAR); assay: Quantitative FGAR analysis in tumors; format: in vivo, mouse; details: JHU395 1.2 mg/kg p.o.
How it was run: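 B6 flank MPNST mice (n=8/group) were given vehicle or 1.2 mg/kg/dose p.o. for five days. Tumors were snap frozen, homogenized in methanol with 10 µM deuterated N-acetylaspartic acid internal standard (5 µL/mg) and centrifuged at 16,000 × g for 5 min. Supernatants were run by UHPLC–orbitrap full-MS negative mode against an FGAR standard curve in untreated tumor ([…]). Group means were compared by t-test.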

[8] = swine and human plasma, at 1 hour; cited from earlier work
[9] = tested on: glutamine incorporation in murine flank MPNST; assay: In vivo stable isotope flux analysis; set-up: species or system mouse; details: 1.2 mg/kg/dose p.o. for five days; m+1, m+2 (IMP, AMP), m+3 (GMP)
How it was run: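 B6 flank MPNST mice received vehicle or test compound at 1.2 mg/kg/dose p.o. for five days. On harvest day they were dosed orally, then 30 min later given three 0.2 ml tail-vein injections of 200 mM ¹⁵N₂-glutamine, 15 min apart. Tumors were flash frozen, extracted in cold 80% methanol, dried and redissolved in 50% acetonitrile. Analysis was by C18 ion-pair (tributylamine) LC-Q-TOF MS with natural-abundance correction.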

[10] = JHU395 pharmacokinetic analysis; format: in vivo, mouse
murine flank MPNST = assay: Efficacy in murine flank MPNST model; format: in vivo, mouse; details: 1.2 mg/kg p.o. × 5 days, 0.5 mg/kg × 9 days; vehicle 1695 mm^3; p≤0.05
[11] = Plasma stability of JHU395, 60 min at 37°C; format: in vitro ADME; details: one hour incubation, plasma of multiple species including humans
[12] = GI, hepatic and brain toxicity assessment during 14 days oral dosing; format: in vivo, mouse
How it was run: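 Flank MPNST mice were dosed orally for 14 days on the efficacy regimen against vehicle (n=9) and weighed thrice weekly as percent change from start. In a subset (n=3–4/condition), jejunum was fixed overnight in 10% neutral buffered formalin, paraffin-embedded, sectioned at ~5 µm and H&E-stained. A veterinary pathologist examined the sections for apoptotic figures and crypt architecture.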

[13] = tested on: human MPNST cells (sNF96.2) in human plasma; assay: Tumor cell-to-plasma partitioning; format: in vitro ADME
How it was run: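 sNF96.2 cells were washed twice in PBS and resuspended in human plasma at 7.5 million cells/mL. Test compound was spiked at 20 µM and incubated 1 h at 37°C, then spun at 1000 × g for 5 min at 4°C. Plasma and PBS-washed cell pellets were stored at -80°C, and intact prodrug and released glutamine antagonist were measured by LC-MS/MS as percent of total. Mean ± S.E.M.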

glutamine utilization = assay: Quantitative glutamine analysis in tumor and plasma; format: in vivo, mouse
[14] = Dose tolerance in non-tumored NPcis mice; format: in vivo, mouse; details: 1.2 mg/kg p.o. × 5 days then 0.5 mg/kg p.o. daily, over thirty days
[15] = tested on: immortalized Schwann cells (ipn02.32λ); assay: Glutamine titration, alamar blue growth; format: cell-based; details: Homo sapiens, 72 h, read-out: EC50 of glutamine to rescue growth
[16] = tested on: human MPNST cells (sNF96.2); assay: Glutamine titration, alamar blue growth; format: cell-based; details: SNF96.2, 72 h, read-out: EC50 of glutamine to rescue growth
How it was run: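 sNF96.2 cells were plated at 1500–2000 cells/well in standard medium. The next day the medium was replaced with glutamine-free medium made with dialyzed FBS, and fixed glutamine concentrations were added across the plate. After 72 h, growth was read by alamar blue fluorescence at 590 nm as percent growth (± S.D.).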

[17] = B6 mice, thirty minutes after JHU395 1.2 mg/kg oral
[18] = flank tumored mice, JHU395 1.2 mg/kg oral
[19] = 20 μM JHU395, one hour, sNF96.2 cells in human plasma

O=C1CCCN1CC#CCN1CCCC1 [oxotremorine, reference compound]
modified Irwin battery, autonomic and somatomotor function (Modified Irwin assay): induced significant adverse effects

O=C(Cc1cccc(OC(F)(F)F)c1)Nc1ccc(CCCCc2nnc(NC(=O)Cc3ccccn3)s2)nn1 [CB-839]
MPNST xenograft growth (MPNST xenograft): partially decreased

Sc1ncnc2nc[nH]c12 [6-MP, 6-mercaptopurine]
disease stabilization [1]: approximately 25%

[N-]=[N+]=CC(=O)CC[C@H](N)C(=O)O [DON, 6-diazo-5-oxo-L-norleucine, reference compound]
Papp at 5 h, 20 μM ([2]; pH 7): 0.0095 ×10⁻⁶ cm/s | weight loss [3]: ~20% | IC50 (MPNST cells sNF02.2; Homo sapiens, 72 h): 2.4 µM | concentration inhibiting the enzyme that converts FGAR to FGAM (FGAR amidotransferase): low micromolar levels | IC50 [4]: 9.8 µM | effect on growth of immortalized Schwann cells [5]: minimally affected

CC(C)OC(=O)[C@H](CCC(=O)C=[N+]=[N-])NC(=O)OC(OC(=O)C(C)(C)C)c1ccccc1 (some centres unmarked) [JHU395]
DON brain-to-plasma ratio ([6]; DON or JHU395-derived DON): 1.38 | DON exposure in plasma AUC0→t ([6]; equimolar dose of DON or JHU395): 5.7 µM·h | enhancement of DON brain-to-plasma ratio (JHU395 vs DON) [6]: 9.3 | apparent permeability Papp ([2]; 20 μM, pH 7.0, 5 h, room temperature): 5.707 ×10⁻⁶ cm/s | fold increase of tumor FGAR versus vehicle [7]: 75 fold | tumor FGAR ([7]; vehicle 3.4 nmol/g, p≤0.01): 254.4 nmol/g | prodrug remaining intact in plasma [8]: 83–88% | ^15N2-glutamine isotopologue enrichment in IMP, AMP, GMP versus vehicle [9]: significantly lower enrichment | DON in jejunum [10, 17]: 0.18 nmol/g | DON in plasma [10, 17]: 0.91 nmol/mL | small intestine-to-plasma DON ratio [10, 17]: 0.20 | DON plasma AUC [10, 18]: 0.977 µM·h | DON tumor AUC [10, 18]: 2.496 nmol·h/g | DON tumor Cmax [10, 18]: 1.8 nmol/g | accumulation of DON in GI tissue versus plasma ([10]; mice, full time-dependent pharmacokinetic analysis): no accumulation | tumor volume at end of treatment (murine flank MPNST): 1045 mm^3 | JHU395 remaining intact in plasma [11]: Over 80% | change from starting weight ([12]; flank MPNST mice, 14 days oral dosing): ≤ 10% | jejunal histology versus vehicle ([12]; subset of animals, after 14 days oral dosing): No differences | brain histology postmortem ([12]; subset of brains, after 14 days oral dosing): no gross changes nor cortical vacuolization | modified Irwin battery, autonomic and somatomotor function (Modified Irwin assay): performed similarly | grip time from an inverted wire (Modified Irwin assay): unaffected | IC50 (MPNST cells sNF02.2; sNF02.2, 72 hours drug treatment): 1.5 µM | share of total DON measured in cells [13, 19]: 92% | share of total DON measured in plasma [13, 19]: 8% | intact JHU395 in MPNST cells ([13]; after one hour): minimal | intact JHU395 in plasma ([13]; after one hour): detected | plasma glutamine (glutamine utilization; flank MPNST mice, vehicle 475 nmol/ml, p≤0.0001): 729 nmol/mL | tumor glutamine (glutamine utilization; flank MPNST mice, vehicle 1293 nmol/g, p≤0.001): 2096 nmol/g | increase in plasma glutamine (glutamine utilization; non-tumored mice, versus vehicle): 25% | plasma glutamine (glutamine utilization; non-tumored mice, vehicle 830 nmol/ml, p≤0.01): 1036 nmol/mL | effect on growth of immortalized Schwann cells [5]: minimally affected | tolerability of dosing regimen [14]: well-tolerated

NC(=O)CC[C@H](N)C(=O)O [glutamine]
EC50 [15]: 64.5 µM | EC50 [16]: 209 µM
